Compound activity (PubChem)
A selection: hits, their analogues and other compounds. The true share with any hit is near 4.6%.
GPR7 antagonist: GPR7 receptor antagonists, primary screen, cell-based, fluorescence, single concentration; Neuropeptides B/W receptor type 1 (Homo sapiens), P48145; GPR7-expressing cells, fluorescence antagonist assay; inhibition, % at 4.4 µM; actives 1.1% (n = 290,000); AID 1861, 2009; in the data active means inhibition above about 16%, passing the limit was not always enough;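 further: cells stimulated with the agonist NPW; 0% = agonist with vehicle and 100% = vehicle without agonist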
Target sequence (P48145 whole entry, looked up): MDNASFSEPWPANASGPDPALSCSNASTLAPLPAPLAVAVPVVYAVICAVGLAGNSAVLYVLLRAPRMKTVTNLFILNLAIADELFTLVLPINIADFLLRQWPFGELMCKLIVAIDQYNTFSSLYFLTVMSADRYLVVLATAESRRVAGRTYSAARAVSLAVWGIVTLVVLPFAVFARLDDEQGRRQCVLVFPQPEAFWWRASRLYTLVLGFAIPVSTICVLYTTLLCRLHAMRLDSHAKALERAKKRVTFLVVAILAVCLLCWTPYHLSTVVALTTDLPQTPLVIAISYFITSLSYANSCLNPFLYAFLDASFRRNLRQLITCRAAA
TAAR1 antagonist: human TAAR1 antagonists, primary screen, Fluo-8 calcium fluorescence, CHO RD-HGA16 cells. antagonist. actives 1.5% (n = 360,000). inhibition, % at 3 µM. AID 624466, 2012. Trace amine-associated receptor 1 (Homo sapiens), Q96RJ0;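 active means inhibition above a per-plate cutoff, the mean inhibition of test compounds on that plate plus 3 SD, cut at about 49% in these data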;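 further: 0% = DMSO plus EC80 beta-PEA response and 100% = DMSO alone without agonist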
Target sequence (Q96RJ0 whole entry, looked up): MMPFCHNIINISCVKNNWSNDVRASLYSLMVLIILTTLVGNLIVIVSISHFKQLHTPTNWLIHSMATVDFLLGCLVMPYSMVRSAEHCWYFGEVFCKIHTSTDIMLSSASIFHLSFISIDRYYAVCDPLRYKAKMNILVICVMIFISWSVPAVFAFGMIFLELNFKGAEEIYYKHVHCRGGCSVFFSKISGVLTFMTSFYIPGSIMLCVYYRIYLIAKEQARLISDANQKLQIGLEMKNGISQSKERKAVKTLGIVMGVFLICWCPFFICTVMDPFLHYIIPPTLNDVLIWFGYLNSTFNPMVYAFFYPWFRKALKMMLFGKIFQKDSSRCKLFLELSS
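System: CHO RD-HGA16 cells bearing hTAAR1. Reagent: EC80 β-phenethylamine stimulus. Schedule: seeding 17-24 h prior, 75-min 37 °C, 30-min RT dye loading. Signal: Fluo-8 intracellular calcium dye fluorescence, real-time kinetic reads. Read-out: % inhibition from peak post-agonist over basal fluorescence ratio. Benchmarks: vehicle wells and EC80 agonist wells. Replicates: n of 1.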
CHO parental Ca: ATP-evoked calcium signal inhibitors, parental CHO, primary screen, counter-screen for OX1R antagonist project, cell-based, fluorescence, Fluo-8 calcium dye. parental CHO-K1, ATP-induced calcium, Fluo-8 fluorescence. inhibition, % at 5.6 µM. actives 0.63% (n = 330,000). AID 463079, 2010;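 active means inhibition above that plate's mean sample inhibition plus 3 SD, cut at about 26% in these data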;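 further: 0% = ATP-challenged DMSO wells and 100% = DMSO wells without ATP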
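test system = CHO parental line | reagent = ATP stimulus | measured by = intracellular calcium via Fluo-8 no-wash fluorescent dye | control set = ATP and no-ATP DMSO wells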
OX1R antag-1: OX1R (HCRTR1) antagonists, primary screen, fluorescence, CHO/OX1R cells, Fluo-8 calcium, orexin A; Orexin/Hypocretin receptor type 1 (Homo sapiens), O43613; Fluo-8 calcium fluorescence; inhibition, % at 5 µM; actives 0.43% (n = 330,000); AID 434989, 2010;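 active means inhibition above its plate's threshold, mean inhibition of all tested compounds on the plate plus 3 SD, cut at about 37% in these data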;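 further: 0% = orexin A challenge wells and 100% = SB-334867-A antagonist wells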
TAAR1 agonist: human TAAR1 agonists, primary screen, Fluo-8 calcium fluorescence, CHO RD-HGA16 cells; Trace amine-associated receptor 1 (Homo sapiens), Q96RJ0; vehicle wells 0%, saturating PEA agonist 100%; activation, % at 3 µM; actives 0.99% (n = 360,000); AID 624467, 2012;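 active means activation above the mean activation of all test compounds in the run plus 3 SD, cut at about 38% in these data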
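Signal – calcium-sensitive Fluo-8 signal, excitation 470-495, emission 515-575 nm · System – RD-HGA16 (CHO) cells co-expressing Gα16 and hTAAR1 · Incubation – 17-24 h seeding, 75 min 37 °C dye, 30 min RT · Compound dosing – 3 µM single concentration · Repeats – no replicates (n 1)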
OX1R antag-2: antagonists of human orexin 1 receptor (OX1R); Orexin/Hypocretin receptor type 1 (Homo sapiens), O43613; OX1R-expressing cells, FRET antagonist read-out; inhibition, % at 6.6 µM; actives 1.8% (n = 330,000); AID 485270, 2010; in the data active means inhibition mostly above about 38%, no sharp cut-off; inactive means mostly below about 40%;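 further: 0% = agonist challenge alone and 100% = reference antagonist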
Starred values were filed as active, the others as inactive; nt = no result shown.

SMILES	GPR7 antagonist	TAAR1 antagonist	CHO parental Ca	OX1R antag-1	TAAR1 agonist	OX1R antag-2
O=C(Oc1cccc(NC2=NS(=O)(=O)c3ccccc32)c1)c1cccnc1	-3	49*	-6	-16	23	12
O=C(/C=C/c1ccc([N+](=O)[O-])cc1)OCC(=O)N1CCCC1	nt	-20	-17	-14	3	45*
CCCCn1c(SCc2cccc([N+](=O)[O-])c2)nc2ccsc2c1=O	3	21	-14	-5	2	30
O=C(NCC(c1ccco1)N1CCCCC1)c1ccc(COc2ccc(Cl)cc2)cc1 (configuration not stated)	nt	24	nt	nt	4	nt
CCOC(=O)c1sc(NC(=O)c2cccs2)cc1C	-16	7	-23	-10	1	36
Cc1cc(O)c(NC(=S)NC(=O)c2ccc(-c3ccc(Cl)cc3)o2)cc1C	7	1	-11	-9	4	17
COc1ccc(NC(=O)c2cc(-c3ccco3)on2)cc1	7	-26	64*	5	2	15
COc1ccc(CNC(=O)C(C)N2C(=O)COc3ccc(C)cc32)c(OC)c1 (configuration not stated)	-4	-16	5	-23	1	18
O=C(Nc1nccs1)c1cc2c(s1)-c1ccccc1OC2	17*	12	12	-2	3	42
CC(=O)c1cn(CCOc2ccccc2C)c2ccccc12	26	27	41*	22	10	37
N#CC(C#N)=C1C=CC=CN1/C(=C\c1ccco1)C(=O)c1ccc(Cl)cc1	10	27	90*	62*	8	88*
O=S(=O)(NCc1cc(-c2ccc(Cl)cc2)no1)c1ccc(Cl)cc1	-12	7	93*	51*	8	20
COc1cc(C=C2CCCC(=Cc3ccc(OCC4CO4)c(OC)c3)C2=O)ccc1OCC1CO1 (configuration not stated)	nt	61*	nt	nt	11	nt
NN1C(=O)/C(=C2/Sc3ccccc3N2CCCS(=O)(=O)O)SC1=S	14	-7	9	2	1	38*
Cc1ccc(CN(c2ccc(C(=O)NCc3ccccn3)cc2)S(C)(=O)=O)cc1	5	17	-7	-6	38*	20
O=C(Nc1cccn2ncnc12)c1cccc(C(F)(F)F)c1	4	1	-6	-24	4	18
CCN(CC)c1ccc(/C=C/C(=O)c2ccc(Br)cc2)cc1	7	81*	91*	99*	138*	15
O=c1ccsn1Cc1ccccc1	7	37	-15	-7	44*	23
CCC1(c2ccc(F)cc2)NC(=O)N(CC(=O)Nc2ccc(N3CCCCC3)cc2)C1=O (configuration not stated)	nt	19	1	-12	60*	-10
CN(c1ccc(OCC(=O)OCC(=O)Nc2ccc([N+](=O)[O-])cc2)cc1)S(=O)(=O)c1cccs1	nt	60*	nt	nt	41*	nt
COc1ccc(/C=C/C(=O)Nc2sc(Cc3ccccc3)c(C)c2C(N)=O)cc1	1	-7	-10	-21	6	13
O=C(C(=O)N(Cc1ccccc1)Cc1ccccc1)c1c(-c2ccccc2)[nH]c2ccccc12	nt	75*	nt	nt	12	nt
CS(=O)(=O)N1CCC(NC(=O)Nc2ccc(OC(F)(F)F)cc2)CC1	nt	5	-5	4	2	7
CCC1CCC/C1=N\NC(=O)c1cc(C)[nH]n1 (configuration not stated)	3	-19	8	-4	-1	23
C[C@H](CO)N1C[C@H](C)[C@@H](CN(C)C(=O)Nc2ccccc2)Oc2c(NS(=O)(=O)c3ccccc3)cccc2C1=O	nt	-1	-15	-15	1	-3
SMILES	GPR7 antagonist	TAAR1 antagonist	CHO parental Ca	OX1R antag-1	TAAR1 agonist	OX1R antag-2
O=C(OCc1cccnc1)C1=Cc2ccccc2OC1	15	-15	-25	-11	1	17
O=C(Nc1ccccc1)c1ccc(-c2ccccc2Cl)o1	3	1	-8	-23	7	33
COC(=O)C1=C(C)N(Cc2cccc(C(F)(F)F)c2)C(=NCc2ccc(OC)cc2)NC1c1cccc(C(F)(F)F)c1 (configuration not stated)	nt	23	nt	nt	27	nt
CC(C)Sc1cc(N2CCOCC2)nc(-c2ccc(Cl)cc2)n1	-11	-21	-5	2	13	5
Cc1ccn2cc(-c3ccc4c(c3)NC(=O)CO4)nc2c1	17*	-4	1	-13	0	10
CN1C(=O)c2ccc(C(=O)Nc3nccs3)cc2C1=O	9	8	-10	-19	1	73*
COc1ccc([C@H]2C[C@H](n3cc(COC(=O)c4ccccc4)nn3)[C@@H](O)CN2CC2CCCCC2)cc1	nt	-21	nt	nt	-1	nt
COc1ccc(C(=O)NNC(=O)c2cc3cccc(OC)c3oc2=O)cc1	3	-7	-5	-16	14	50*
Cc1cc2c(cc1C)CSC(c1ccccc1O)SC2	-2	66*	59*	21	28	19
COc1ccc([N+](=O)[O-])c(S(=O)(=O)c2ccc(Cl)cc2)n1	7	8	46*	38	-3	48
O=C(/C=C/c1ccc([N+](=O)[O-])cc1)N1CCN(Cc2ccccc2)CC1	27	-2	4	-6	2	37
O=C(CN1CCN(Cc2ccccc2Cl)CC1)N/N=C/c1ccccn1	-5	1	-31	-21	7	4
CCC(=O)NC(c1cccs1)c1cc(Cl)c2ccccc2c1O (configuration not stated)	nt	-1	-12	29	0	48*
COC(=O)[C@]12CCCCC=C1N(Cc1ccc3c(c1)OCO3)C(=O)[C@H](CC(=O)N1CCC(c3ccccc3)CC1)C2	nt	56*	nt	nt	1	nt
CC(O)(c1cccc(F)c1)c1nc(-c2cccc3cccnc23)cs1 (configuration not stated)	nt	-16	nt	nt	-1	nt
O=C(COc1ccccc1C(=O)O)NC1CCCc2ccccc21 (configuration not stated)	14	-4	-4	-30	1	12
COc1cccc(-c2cc(C(F)(F)F)n3ncc(C(=O)O)c3n2)c1	2	-6	-5	-24	3	51*
COC(OC)c1ccnc(-c2ccc(OC(=O)c3ccc(F)cc3)cc2)n1	-1	13	-5	-13	3	4
